Reference: publication PMC4681692 (Child's nervous system : ChNS : official journal of the …, 2015)
Read-outs that look alike come from different tables or passages of the source.

Columns and labels:
[1] = test system: children with recurrent central nervous system (CNS) malignancies; details: in vivo
[2] = Plasma pharmacokinetics of weekly MK-0752, dose 1 course 1; assay type: in vivo; details: human, oral, both dose levels
Procedure, shortened: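 Children with recurrent CNS tumours took oral test compound capsules once weekly at 1,000 or 1,400 mg/m2, in 28-day courses. Heparinised blood was drawn before dose 1 of course 1 and at 1, 2, 3, 6, 8 (±2), 24 (±4) and 48 h after it. Plasma drug was measured by validated LC-MS/MS and analysed non-compartmentally. β came from the last two measurable points, and t1/2 = ln(2)/β.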

[3] = test system: NOTCH1 cleavage (NICD1) in PBMCs; assay: NICD1 expression in PBMCs by Western blot; assay type: in vivo, human; details: for patients with NICD1 expression decreased from baseline: PBMCs
recurrent CNS tumors [4] = assay: Tumor response in phase I trial of weekly MK-0752; assay type: in vivo, human
Procedure, shortened: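 The oral test compound was given once weekly at 1,000 or 1,400 mg/m2 in 28-day courses, using a rolling-6 design. Disease was assessed at baseline, after course 2 and after every other course thereafter. Patients got up to 6 courses unless disease progressed, and those with stable disease after 6 courses could receive up to 13 more.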

amyloid peptide levels = details: animal models; cited from earlier work
[5] = cited from earlier work; for t1/2: adults
[6] = test system: refractory adult solid tumors; details: cited from earlier work
NOTCH = details: adults, weekly administration; cited from earlier work
[7] = test system: children with recurrent CNS tumors; details: 3-days-on/4-days-off schedule; cited from earlier work
[8] = children, 3-days-on/4-days-off schedule; cited from earlier work
recurrent CNS tumors [9] = details: children, 3-days-on/4-days-off schedule; cited from earlier work
advanced breast cancer = details: with docetaxel, MK-0752 days 1-3, of 30 evaluable patients; cited from earlier work
NOTCH pathway genes = details: healthy adults, once weekly dosing; cited from earlier work
glioblastoma cell lines = details: combination with Akt inhibitor MK-2206, compared to monotherapy; cited from earlier work
[10] = test system: platinum-resistant ovarian carcinoma xenograft model; details: cited from earlier work

O=C(O)CC[C@H]1CC[C@@](c2cc(F)ccc2F)(S(=O)(=O)c2ccc(Cl)cc2)CC1 [MK-0752]
ALT increase ([1]; human): 2 | AST increase ([1]; human): 2 | Allergic rhinitis ([1]; human): 1 | Anorexia ([1]; human): 1 | Diarrhea ([1]; human): 4 | Dizziness ([1]; human): 1 | Dry skin ([1]; human): 1 | Fatigue ([1]; human): 1 | Hyperglycemia ([1]; human): 1 | Hypermagnesemia ([1]; human): 1 | Hypoalbuminemia ([1]; human): 2 | Hypokalemia ([1]; human): 1 | Hypomagenesemia ([1]; human): 2 | Hypophosphatemia ([1]; human): 2 | Hypotension ([1]; human): 1 | Increased Hemoglobin ([1]; human): 1 | Leukopenia ([1]; human): 2 | Nausea ([1]; human): 1 | Vomiting ([1]; human): 2 | grade 4 toxicities ([1]; human): no grade 4 toxicities | Non-dose-limiting grade 3 toxicities [1]: lymphopenia, neutropenia, and anemia | dose-limiting diarrhea and GI toxicity [1]: not observed | half-life ([2]; median t1/2, all 10 patients): 21.7 h | half-life ([2]; t1/2 (range), all 10 patients): 9.8 to 42.2 h | change in NICD expression in PBMCs ([3]; 24 hours after the higher dose (1,400 mg)): dose-dependent decrease | patients with NICD1 expression decreased from baseline ([3]; 24 hours post MK-0752, 1,000 and 1,400 mg/m^2): 6 of 7 | patients with NICD1 expression decreased from baseline ([3]; 24 hours post MK-0752, treated at 1,400 mg/m^2 (n=3)): all three | patients with prolonged SD (6 and 10 cycles) (recurrent CNS tumors [4]; all evaluable patients, weekly schedule): 2 of 9 | objective responses (recurrent CNS tumors [4]; weekly 1,000 and 1,400 mg/m^2): No objective responses | blood-brain barrier penetration (amyloid peptide levels): penetrate the blood-brain barrier | reduction of amyloid peptide levels (amyloid peptide levels): 50% | Cmax ([5]; adults receiving 1,800 mg (~1,040 mg/m^2) weekly): 84.2 µg/mL | t1/2 ([5]; weekly 1,800 mg (~1,040 mg/m^2)): 13.8 h | t1/2 ([5]; weekly 2,400 mg (~1,400 mg/m^2)): 16.2 h | duration of CR ([6]; one adult patient with anaplastic astrocytoma, 1,800 mg once weekly): > 1 year | duration of SD ([6]; one adult patient with glioblastoma multiforme, 4,200 mg once weekly): > 1 year | dose achieving target inhibition (NOTCH): 3,200 mg | dose-limiting toxicity preventing dose escalation beyond 260 mg/m^2 [7]: dose-limiting elevations of AST and ALT | well-tolerated dose [7]: 260 mg/m^2 | t1/2 [8]: 11.4 h | evaluable patients with prolonged SD (3 and 4 cycles) (recurrent CNS tumors [9]): 2 of 17 | patients with PR (advanced breast cancer): 9 | patients with SD (advanced breast cancer): 11 | duration of decreased expression of NOTCH pathway genes (NOTCH pathway genes): at least 96 hours

O=S1(=O)N[C@@]2(CN1CC(F)(F)F)[C@@H]1CC[C@H]2Cc2ccc(/C=C/CN3CCC(C(F)(F)F)CC3)cc2C1 [MRK003]
effect of combination on migratory and invasive potential of glioblastoma (glioblastoma cell lines): synergistic inhibition | combination effect with paclitaxel [10]: synergy
